These entries were drawn from the full list.
Apaf-1 act – human Apaf-1 activation; hit rate 0.31% among 330,000; O14727; Apaf-1 apoptosome caspase-3 activation, DEVD-Rh110 fluorescence; active compounds read low; activity change, negative = activation, % at 20 µM;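 active = activity change at or below -40% at 20 µM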
Target sequence (O14727 whole entry, looked up): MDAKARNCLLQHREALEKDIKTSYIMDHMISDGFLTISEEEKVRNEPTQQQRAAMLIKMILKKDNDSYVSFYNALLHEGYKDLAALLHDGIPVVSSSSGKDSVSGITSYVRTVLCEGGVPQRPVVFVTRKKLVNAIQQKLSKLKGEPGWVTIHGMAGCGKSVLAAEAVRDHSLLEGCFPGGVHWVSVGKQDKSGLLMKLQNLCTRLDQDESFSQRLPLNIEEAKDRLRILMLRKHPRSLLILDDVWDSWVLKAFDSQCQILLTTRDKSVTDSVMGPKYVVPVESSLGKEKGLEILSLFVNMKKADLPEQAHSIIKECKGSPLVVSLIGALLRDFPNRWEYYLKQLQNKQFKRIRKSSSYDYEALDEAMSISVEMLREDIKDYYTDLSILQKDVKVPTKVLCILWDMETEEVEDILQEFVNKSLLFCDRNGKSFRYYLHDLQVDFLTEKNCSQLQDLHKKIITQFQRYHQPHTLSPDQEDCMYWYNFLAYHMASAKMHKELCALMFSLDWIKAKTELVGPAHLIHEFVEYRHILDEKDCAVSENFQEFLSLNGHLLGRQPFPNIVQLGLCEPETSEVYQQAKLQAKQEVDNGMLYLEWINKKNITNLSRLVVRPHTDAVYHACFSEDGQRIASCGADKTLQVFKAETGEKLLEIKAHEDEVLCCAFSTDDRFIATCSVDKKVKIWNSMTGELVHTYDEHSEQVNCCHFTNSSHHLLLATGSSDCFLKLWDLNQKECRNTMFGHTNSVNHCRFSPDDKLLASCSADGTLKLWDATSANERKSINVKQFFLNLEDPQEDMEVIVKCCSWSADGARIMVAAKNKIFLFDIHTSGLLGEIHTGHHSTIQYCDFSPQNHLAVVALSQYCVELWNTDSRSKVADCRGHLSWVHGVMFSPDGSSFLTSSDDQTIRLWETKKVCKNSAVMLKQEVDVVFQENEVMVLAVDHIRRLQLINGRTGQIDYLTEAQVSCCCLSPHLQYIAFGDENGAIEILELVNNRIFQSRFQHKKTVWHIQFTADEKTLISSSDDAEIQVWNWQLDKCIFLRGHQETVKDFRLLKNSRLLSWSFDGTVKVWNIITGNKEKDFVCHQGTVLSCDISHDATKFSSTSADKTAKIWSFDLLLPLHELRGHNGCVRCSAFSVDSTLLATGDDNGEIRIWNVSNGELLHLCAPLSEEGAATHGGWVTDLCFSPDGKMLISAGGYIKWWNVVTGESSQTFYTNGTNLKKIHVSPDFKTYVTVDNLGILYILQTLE
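Schedule: 30 min preincubation, 50 min reaction, room temperature / System: biochemical Apaf-1 apoptosome reconstitution / Medium: 20 mM HEPES pH 7.5 with CHAPS, BSA / Evaluation: Caspase-3 cleavage activity downstream of Apaf-1 activation / Detection: Caspase-3-released Rh110 fluorescence, 540 nm emission, 480 nm excitation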
Rh110 interf act – counter-screen for Apaf-1 activators: fluorescence interference; shares compounds with Apaf-1 act; Rh110 fluorescence interference, quenched caspase reaction, Ex480/Em540; fluorescence interference (activity change), % at 20 µM, hits read low; 980 tested, under 10 active; AID 504616;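 active = mean activity change at or below -40% when tested at 20 µM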
Apaf-1 act conf – Apaf-1 (human) activation, single-dose confirmed. shares compounds with Apaf-1 act. reconstituted apoptosome caspase-3 activity, DEVD-Rh110 fluorescence; active compounds read low. activity change, negative = activation, % at 20 µM. hit rate 5% among 980;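 active = mean activity change at or below -40%, meaning activation of 40% or more, at 20 µM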
Apaf1 act interf – shows fluorescence interference in the Apaf-1 activator assay format; shares compounds with Apaf-1 act; fluorescence interference counterscreen; EC50, µM; 55 tested, under 10 active; call rule not given here
* hit, by the source's call.

SMILES	Apaf-1 act	others
O=C(Cn1c(-c2ccccn2)nc2ccccc21)N/N=C/c1ccccn1	-44.3*	Rh110 interf act=-0.3;Apaf-1 act conf=9.9
O=c1[nH]c(Nc2ccccc2)cc2cc(Br)ccc12	97.9
NC(=O)CSc1ncc(-c2ccc([N+](=O)[O-])cc2)[nH]1	-244.4*	Rh110 interf act=14.5;Apaf-1 act conf=8.1
CCc1ccc2nc(N(CCCN(C)C)C(=O)c3ccc(S(=O)(=O)N(C)C4CCCCC4)cc3)sc2c1	53.6
CN(C)Cc1cc(O)c(CN(C)C)cc1O	65.3
OCC1(Cc2ccccc2)CCN(Cc2ccc(-c3ccco3)cc2)CC1	-81.6*	Rh110 interf act=-0.8;Apaf-1 act conf=4.8
CC(C)(C)c1ccc(S(=O)(=O)/N=C2\C=C(NS(=O)(=O)c3ccccc3)C(=O)c3ccccc32)cc1	46.0
FC(F)(F)c1cc(CO[C@@H]2CCCN[C@@H]2c2ccccc2)cc(C(F)(F)F)c1	47.3
N=C1CCC(=N)c2c1c(O)c1ccccc1c2O	77.4
CC1CC(=O)c2c(cc3c(-c4c(O)cc(O)c5c(O)c6c(cc45)OC(C)CC6=O)c(O)cc(O)c3c2O)O1 (stereo not given)	62.5
C=C(C)Cn1c(NCCOC)nc2c1c(=O)[nH]c(=O)n2C	-40.3*	Rh110 interf act=1.4;Apaf-1 act conf=4.1
CNC(=O)c1[nH]cnc1C(=O)Nc1ccc(C)cc1	-205.5*	Rh110 interf act=4.4;Apaf-1 act conf=4.8
COc1cc(CCc2ccccc2)c(C(=O)O)c(O)c1C/C=C(/C)CCC=C(C)C	43.3
COc1cccc(-c2sc3ccccc3c2-c2ccc(OCCN3CCCC3)cc2)c1	71.0
CCCCCCCCCCOC(=O)Cn1c(COc2ccccc2)[n+](C)c2ccccc21	73.1
COc1ccc(C2/C(=C(/O)c3ccc4c(c3)CC(C)O4)C(=O)C(=O)N2CCCn2ccnc2)cc1 (stereo not given)	41.6
Cc1ccc(SCC(=O)OCC(=O)NCCNC(=O)COC(=O)CSc2ccc(C)c(C)c2)cc1C	40.1
O=C(O)CC1S/C(=N/N=C/c2ccc(-c3ccccc3[N+](=O)[O-])o2)NC1=O (stereo not given)	73.0
C#CCOCCOCCOCCNc1nc(N2CCN(C(=O)CCCCCCCCCCNC(=O)[C@H]([C@@H](C)CC)n3cc(CCCCN=C(N)N)nn3)CC2)nc(N2CCN(C(=O)CCCCCCCCCCNC(=O)[C@H](CO)n3cc(CCCCCN)nn3)CC2)n1	85.1
COc1ccccc1OCCNC(=O)c1cccc(S(=O)(=O)N2CCN(Cc3ccccc3)CC2)c1	67.2
CCCCCCCCCCCCC/C=C/[C@@H](O)[C@@H](N)CO	79.2
C/C(=C\c1ccccc1)C1Nc2cccc3cccc(c23)N1	41.4
Cc1cc2ccccc2n1CCNC(=O)C1CCCCC1	44.2
CCOC(=O)c1c(NC(=O)c2ccno2)c2cc([N+](=O)[O-])ccc2n1C	-45.2*	Rh110 interf act=9.0;Apaf-1 act conf=5.0
CCN1CCCC1CNC(=O)c1cc2c(-c3ccc(Cl)cc3)nn(C)c2s1 (stereo not given)	49.2
SMILES	Apaf-1 act	others
CN(C)CCOc1ccc(-c2c(-c3ccsc3)sc3ccccc23)cc1	71.3
Nc1ccc2nc(-c3ccccc3)c(-c3ccccc3)nc2c1	64.6
Fc1cccc(CCN2CCNC[C@H]2Cc2cccc3ccccc23)c1	43.0
CCOc1cc2c(C#N)c(N3CCCCC3)nc(N)c2c(N)n1	96.8
CC(C)(C)N1C(=O)Cc2c1nc(N)c1c(N)nc(N3CCCCC3CO)c(C#N)c21 (stereo not given)	98.7
O=C(CCC1N=C2c3ccccc3N=C(SCc3ccc(Cl)cc3)N2C1=O)NCc1ccco1 (stereo not given)	40.8
CN(C)C/C=C/C(=O)Nc1cccc(-c2c[nH]c3ncnc(Oc4ccc(NC(=O)CC(=O)Nc5ccc(F)cc5)cc4F)c23)c1	63.0
c1ccc(CN(CC2=NCCN2)c2ccccc2)cc1	-4.3
COc1ccccc1-n1ccnc1SCC(=O)NCc1ccco1	-146.0*	Rh110 interf act=16.5;Apaf-1 act conf=18.8
CCN1CCN(CCNC(=O)c2ccc(/C=C3\Sc4ccccc4N(Cc4ccccc4F)C3=O)cc2)CC1	41.3
CN(C)C(=O)c1ccc(NC(=O)COc2cccc(Oc3ccccc3)c2)cc1	61.1
CCN(CC)c1ccc(N=C2C(=O)Nc3ccccc32)cc1	47.0
O=C(O)c1cc([N+](=O)[O-])ccc1NCCc1ccccc1	-97.3*	Rh110 interf act=-1.7;Apaf-1 act conf=17.9
CN(C)c1ccc(NC(=O)Oc2ccccc2)cc1	48.3
CCN1CCN(CCc2nc3cc(NC(=O)COc4ccccc4)ccc3n2C)CC1	51.0
CCOCCCNC1=C(Cl)C(=O)c2ccccc2C1=O	47.9
CC1=NN(c2ccc(S(=O)(=O)O)cc2Cl)C(=O)C1	66.2
COc1ccc(/C=C2/C(=O)N(c3ccccc3)N=C2C)cc1Br	86.9
Cc1ccc(S(=O)(=O)NC2=C(N3CCN(c4ccccc4F)CC3)C(=O)c3ccccc3C2=O)cc1	75.9
C#CCOCCOCCOCCNc1nc(N2CCN(C(=O)CCCCCCCCCCNC(=O)[C@H]([C@@H](C)CC)n3cc(CCCCCN)nn3)CC2)nc(N2CCN(C(=O)CCCCCCCCCCNC(=O)[C@H](CCCCN)n3cc(CCCC(=O)O)nn3)CC2)n1	55.7
CN1c2cccc3cccc(c23)N(C)C1(C)C	45.5
Fc1cccc(Cl)c1CNc1ccc(N2CCCC2)cc1	47.8
COCCn1c(N)c(C(=O)OCc2ccccc2)c2nc3ccccc3nc21	94.5
C#CCOCCOCCOCCNc1nc(N2CCN(C(=O)CCCCCCCCCCNC(=O)[C@@H](CCC(=O)O)n3cc(CCCCCN)nn3)CC2)nc(N2CCN(C(=O)CCCCCCCCCCNC(=O)[C@H](CO)n3cc(CCCCCN)nn3)CC2)n1	54.4
NC(=NCCCCCCN=C(N)/N=C(\N)Nc1ccc(Cl)cc1)/N=C(\N)Nc1ccc(Cl)cc1	75.7
SMILES	Apaf-1 act	others
CC1(C)Cc2cccc(OCC(=O)N3CCN(c4cccc(C(F)(F)F)c4)CC3)c2O1	44.6
CC(C)Oc1ccc(C2NC(=O)c3ccccc3O2)cc1 (stereo not given)	-97.8*	Rh110 interf act=1.4;Apaf-1 act conf=2.5
CN1C(=O)c2cccc3c(S(=O)(=O)NCc4ccco4)ccc1c23	54.5
COc1ccccc1N1C(C)=CC(=C(C#N)c2nc3ccccc3s2)C=C1C	55.6
c1nc(NCC2(N3CCOCC3)CCCCC2)c2ccsc2n1	-312.6*	Rh110 interf act=6.9;Apaf-1 act conf=14.7
Fc1ccc(CN2CCSCC2)cc1Br	-115.5*	Rh110 interf act=-7.0;Apaf-1 act conf=8.8
O=C(OCC(=O)N1CCN(S(=O)(=O)c2ccc(Cl)cc2)CC1)c1ccc([N+](=O)[O-])o1	69.1
Nc1c(S(=O)(=O)c2cccs2)c2nc3ccccc3nc2n1CCc1ccccc1	70.8
Nc1c(O)cccc1C(=O)O	53.4
Cc1ccc2c(CN3CCCCC3C)cc(=O)oc2c1C (stereo not given)	-49.6*	Rh110 interf act=3.6;Apaf-1 act conf=9.5
COC(=O)c1c(NC(=O)COc2ccc(Cl)cc2)sc2c1CC(C)(C)NC2(C)C	61.3
Cc1ccc(NC2=CC(=O)C(=O)c3ccccc32)cc1	86.9

Screens as filed in PubChem BioAssay.
